Converted amounts (≈) assume the structure as drawn.
Columns and labels:
[1] = system: Bifidobacterium adolescentis; experiment: Antimicrobial activity against Bifidobacterium adolescentis assessed as percent resistant isolates after 48 hrs by agar dilution method; format: functional
Summary of the method: (§1)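 CLSI agar dilution on recent Korean clinical anaerobe isolates. Inoculum 10^5 CFU per spot by replicator. Plates incubated in an anaerobic chamber at 37°C for 48 h. For piperacillin plus tazobactam, tazobactam was held constant at 4 μg/ml. Resistance and susceptibility rates derived from MICs.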

[2] = system: Bacteroides thetaiotaomicron; experiment: Antimicrobial activity against Bacteroides thetaiotaomicron assessed as percent resistant isolates after 48 hrs by agar dilution method; format: functional; summary of the method: as §1
Bacteroides caccae [3] = experiment: Antimicrobial activity against Bacteroides caccae assessed as percent susceptible isolates after 48 hrs by agar dilution method; format: functional
Actinomyces israelii = experiment: Antimicrobial activity against Actinomyces israelii assessed as percent resistant isolates after 48 hrs by agar dilution method; format: functional; summary of the method: as §1
Schaalia odontolytica = experiment: Antimicrobial activity against Actinomyces odontolyticus assessed as percent resistant isolates after 48 hrs by agar dilution method; format: functional; summary of the method: as §1
Eubacterium sp. = experiment: Antimicrobial activity against Eubacterium sp. assessed as percent resistant isolates after 48 hrs by agar dilution method; format: functional; summary of the method: as §1
Clostridioides difficile = experiment: Antimicrobial activity against Clostridium difficile assessed as percent resistant isolates after 48 hrs by agar dilution method; format: functional
Bifidobacterium sp. [4] = experiment: Antimicrobial activity against Bifidobacterium sp. after 48 hrs by agar dilution method; format: functional
Summary of the method: (§2)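 MICs on clinical anaerobe isolates by the CLSI agar dilution method. Inoculum of 10^5 CFU applied with a Steers replicator. Plates incubated 48 h at 37°C in an anaerobic chamber.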

Finegoldia magna = experiment: Antimicrobial activity against Finegoldia magna after 48 hrs by agar dilution method; format: functional
Summary of the method: (§3)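 CLSI agar dilution (M11-A7); inoculum 10^5 CFU applied by replicator; plates incubated anaerobically 48 h at 37°C. For piperacillin-tazobactam, tazobactam held constant at 4 μg/ml.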

Prevotella buccae = experiment: Antimicrobial activity against Prevotella buccae assessed as percent susceptible isolates after 48 hrs by agar dilution method; format: functional, Segatella buccae; summary of the method: as §3
Bacteroides ovatus [5] = experiment: Antimicrobial activity against Bacteroides ovatus assessed as percent resistant isolates after 48 hrs by agar dilution method; format: functional; summary of the method: as §1
Schaalia meyeri [6] = experiment: Antimicrobial activity against Actinomyces meyeri assessed as percent resistant isolates after 48 hrs by agar dilution method; format: functional; summary of the method: as §1
Parvimonas micra [7] = experiment: Antimicrobial activity against Peptostreptococcus micros after 48 hrs by agar dilution method; format: functional; summary of the method: as §3
Bacteroides caccae [8] = experiment: Antimicrobial activity against Bacteroides caccae after 48 hrs by agar dilution method; format: functional; summary of the method: as §2
Fusobacterium nucleatum = experiment: Antimicrobial activity against Fusobacterium nucleatum after 48 hrs by agar dilution method; format: functional; summary of the method: as §3
Hoylesella oralis = experiment: Antimicrobial activity against Prevotella oralis assessed as percent resistant isolates after 48 hrs by agar dilution method; format: functional; summary of the method: as §1
Bifidobacterium sp. [9] = experiment: Antimicrobial activity against Bifidobacterium sp. assessed as percent resistant isolates after 48 hrs by agar dilution method; format: functional; summary of the method: as §1
Bifidobacterium sp. [10] = experiment: Antimicrobial activity against Bifidobacterium sp. assessed as percent susceptible isolates after 48 hrs by agar dilution method; format: functional; summary of the method: as §3
[11] = system: Bacteroides thetaiotaomicron; experiment: Antimicrobial activity against Bacteroides thetaiotaomicron assessed as percent susceptible isolates after 48 hrs by agar dilution method; format: functional
Parvimonas micra [12] = experiment: Antimicrobial activity against Peptostreptococcus micros assessed as percent susceptible isolates after 48 hrs by agar dilution method; format: functional; summary of the method: as §1
Prevotella intermedia [13] = experiment: Antimicrobial activity against Prevotella intermedia assessed as percent susceptible isolates after 48 hrs by agar dilution method; format: functional; summary of the method: as §3
Bacteroides ovatus [14] = experiment: Antimicrobial activity against Bacteroides ovatus after 48 hrs by agar dilution method; format: functional; summary of the method: as §2
Schaalia meyeri [15] = experiment: Antimicrobial activity against Actinomyces meyeri assessed as percent susceptible isolates after 48 hrs by agar dilution method; format: functional
Prevotella bivia = experiment: Antimicrobial activity against Prevotella bivia assessed as percent resistant isolates after 48 hrs by agar dilution method; format: functional; summary of the method: as §1
Prevotella intermedia [16] = experiment: Antimicrobial activity against Prevotella intermedia after 48 hrs by agar dilution method; format: functional; summary of the method: as §3
Actinomyces naeslundii = experiment: Antimicrobial activity against Actinomyces naeslundii assessed as percent susceptible isolates after 48 hrs by agar dilution method; format: functional

CO[C@@]1(NC(=O)C2SC(=C(C(N)=O)C(=O)O)S2)C(=O)N2C(C(=O)O)=C(CSc3nnnn3C)CS[C@@H]21 (some centres not stated) [CEFOTETAN]
Activity [1]: 0% | Activity [2]: 86% | Activity (Bacteroides caccae [3]): 89% | Activity (Actinomyces israelii): 15% | Activity (Schaalia odontolytica): 15% | Activity (Eubacterium sp.): 15% | Activity (Clostridioides difficile): 17% | MIC50 (Bifidobacterium sp. [4]): 4 µg/mL (≈ 6.95 µM) | MIC90 (Bifidobacterium sp. [4]): 64 µg/mL (≈ 111 µM) | MIC50 (Finegoldia magna): 1 µg/mL (≈ 1.74 µM) | MIC90 (Finegoldia magna): 2 µg/mL (≈ 3.47 µM) | Activity (Prevotella buccae): 72% | Activity (Bacteroides ovatus [5]): 86% | Activity (Schaalia meyeri [6]): 15% | MIC50 (Parvimonas micra [7]): 4 µg/mL (≈ 6.95 µM) | MIC90 (Parvimonas micra [7]): 64 µg/mL (≈ 111 µM) | MIC50 (Bacteroides caccae [8]): > 128 µg/mL | MIC90 (Bacteroides caccae [8]): > 128 µg/mL | MIC (Fusobacterium nucleatum): 0.06 µg/mL (≈ 0.104 µM) | Activity (Hoylesella oralis): 17% | Activity (Bifidobacterium sp. [9]): 15% | Activity (Bifidobacterium sp. [10]): 85% | Activity [11]: 89% | Activity (Parvimonas micra [12]): 31% | Activity (Prevotella intermedia [13]): 100% | MIC50 (Bacteroides ovatus [14]): > 128 µg/mL | MIC90 (Bacteroides ovatus [14]): > 128 µg/mL | Activity (Schaalia meyeri [15]): 85% | Activity (Prevotella bivia): 17% | MIC50 (Prevotella intermedia [16]): 2 µg/mL (≈ 3.47 µM) | MIC90 (Prevotella intermedia [16]): 16 µg/mL (≈ 27.8 µM) | Activity (Actinomyces naeslundii): 85%

— ChEMBL document CHEMBL1671716, “Antimicrobial susceptibility patterns for recent clinical isolates of anaerobic bacteria in South Korea” (2010)
